How the values were obtained:
[1] = Cytotoxicity against human HeLa cells assessed as cell viability at 20 uM relative to control; assay type: cell-based; conditions: read-out: Activity
Procedure, shortened: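 Mammalian HeLa cells incubated with test compound at a single 20 µM concentration. Read-out is the percentage of viable cells remaining after incubation.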

[2] = system: Plasmodium falciparum; experiment: Antiplasmodial activity against chloroquine-sensitive Plasmodium falciparum 3D7 assessed as parasite growth inhibition; assay type: functional, organism-based
Procedure, shortened: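 In vitro growth inhibition of P. falciparum 3D7. IC50 reported in µM, with 20 µM as the highest concentration tested.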

[3] = system: Plasmodium falciparum; experiment: Antimalarial activity against synchronized ring stage chloroquine-sensitive Plasmodium falciparum assessed as parasite growth inhibition incubated for 48 hrs in presence of 10% human plasma by hypoxanthine assay; assay type: functional, organism-based

Row | Compound | viability at 20 µM [1] | IC50 [2] | IC50 [3]
1 | COc1nc2cc(C)cc(C)c2cc1CNCc1ccncc1 | 60.7% | 12 µM | –
2 | COc1ccc2nc(Cl)c(CN(Cc3cccs3)Cc3cc4cc(C)ccc4nc3OC)cc2c1 | 103% | 13.4 µM | –
3 | Cc1ccc2nc(Cl)c(CN(Cc3cccnc3)Cc3cc4c(C)cc(C)cc4nc3Cl)cc2c1 | 80.3% | 7.6 µM | –
4 | COc1nc2ccccc2cc1CN(Cc1cccnc1)Cc1cc2cc(C)ccc2nc1Cl | 98.3% | 9.8 µM | –
5 | COc1ccc2nc(OC)c(CNCc3cccs3)cc2c1 | 93.2% | > 20 µM | –
6 | COc1nc2cc(C)cc(C)c2cc1CN(Cc1cccs1)Cc1cc2cc(C)ccc2nc1Cl | 86% | > 20 µM | –
7 | Fc1ccc2nc(Cl)c(CN(Cc3ccccn3)Cc3cc4cc(F)ccc4nc3Cl)cc2c1 | 98.7% | 9.8 µM | –
8 | COc1ccc2nc(OC)c(CN(Cc3cccs3)Cc3cc4cc(C)ccc4nc3Cl)cc2c1 | 99.2% | 0.93 µM | –
9 | COc1nc2ccccc2cc1CN(Cc1ccccn1)Cc1cc2ccccc2nc1OC | 89% | 3.5 µM | –
10 | COc1nc2ccccc2cc1CNCc1ccccn1 | 44.3% | 1.4 µM | –
11 | COc1nc2ccc(F)cc2cc1CN(Cc1cccs1)Cc1cc2cc(C)ccc2nc1Cl | 95.2% | 11.3 µM | –
12 | COc1nc2ccc(F)cc2cc1CNCc1cccnc1 | 97.2% | 17.9 µM | –
13 | COc1nc2ccc(Cl)cc2cc1CNCc1cccnc1 | 100% | 16.8 µM | –
14 | COc1nc2cc(C)cc(C)c2cc1CN(Cc1cccnc1)Cc1cc2cc(C)ccc2nc1Cl | 77.6% | 12.3 µM | –
15 | COc1nc2ccccc2cc1CNCc1ccncc1 | 69.9% | 2.1 µM | –
16 | COc1nc2ccc(C)cc2cc1CN(Cc1cccs1)Cc1cc2cc(C)ccc2nc1Cl | 87.9% | 12.6 µM | –
17 | COc1nc2ccccc2cc1CN(Cc1ccco1)Cc1cc2cc(C)ccc2nc1Cl | 84.4% | 12.8 µM | –
18 | COc1nc2cc(C)cc(C)c2cc1CN(Cc1ccccn1)Cc1cc2c(C)cc(C)cc2nc1OC | 90.1% | 2.8 µM | –
19 | COc1nc2ccc(F)cc2cc1CNCc1cccs1 | 93.5% | > 20 µM | –
20 | COc1nc2ccc(C)cc2cc1CN(Cc1ccccn1)Cc1cc2cc(C)ccc2nc1OC | 93.3% | > 20 µM | –
21 | Clc1nc2ccccc2cc1CNCc1ccncc1 | 73.7% | 2.3 µM | –

Row | Compound | viability at 20 µM [1] | IC50 [2] | IC50 [3]
22 | COc1nc2ccccc2cc1CNCc1ccco1 | 88.9% | > 20 µM | –
23 | COc1ccc2nc(Cl)c(CN(Cc3cccs3)Cc3cc4c(C)cc(C)cc4nc3OC)cc2c1 | 85.4% | > 20 µM | –
24 | COc1nc2ccc(C)cc2cc1CNCc1cccnc1 | 99.5% | 13.4 µM | –
25 | Cc1ccc2nc(Cl)c(CN(Cc3ccccn3)Cc3cc4cc(C)ccc4nc3Cl)cc2c1 | 93% | > 20 µM | –
26 | Clc1nc2ccccc2cc1CNCc1ccccn1 | 65.6% | > 20 µM | –
27 | COc1nc2ccc(C)cc2cc1CNCc1cccs1 | 99.7% | > 20 µM | –
28 | COc1nc2cc(C)cc(C)c2cc1CNCc1ccccn1 | 56.7% | 0.23 µM | –
29 | COc1nc2ccccc2cc1CNCc1cccnc1 | 89.9% | 13.4 µM | –
30 | Clc1ccc2nc(Cl)c(CN(c3ccccc3)c3nnc(-c4ccccc4)o3)cc2c1 | – | – | 89 nM
31 | COc1ccc2nc(OC)c(CNCc3cccnc3)cc2c1 | 100% | 12.8 µM | –
32 | COc1nc2cc(C)cc(C)c2cc1CNCc1cccnc1 | 76.7% | > 20 µM | –
33 | COc1nc2ccc(F)cc2cc1CN(Cc1cccnc1)Cc1cc2cc(C)ccc2nc1Cl | 92.6% | 9.6 µM | –
34 | Oc1ccc2nc(Cl)c(CN(Cc3ccccn3)Cc3cc4cc(O)ccc4nc3Cl)cc2c1 | 88.8% | 2.5 µM | –
35 | COc1nc2ccccc2cc1CNCc1cccs1 | 89.9% | > 20 µM | –
36 | COc1nc2ccccc2cc1CN(Cc1ccccn1)Cc1cc2ccccc2nc1Cl | 89.9% | > 20 µM | –
37 | Cc1cc(C)c2cc(CNCc3cccnc3)c(Cl)nc2c1 | 77.2% | > 20 µM | –
38 | COc1ccc2nc(OC)c(CN(Cc3ccccn3)Cc3cc4cc(OC)ccc4nc3OC)cc2c1 | 79.5% | 3.4 µM | –
39 | Clc1nc2ccccc2cc1CN(Cc1ccccn1)Cc1cc2ccccc2nc1Cl | 90.6% | > 20 µM | –
40 | COc1nc2cc(C)cc(C)c2cc1CNCc1cccs1 | 87.5% | > 20 µM | –
41 | COc1ccc2nc(Cl)c(CN(Cc3ccccn3)Cc3cc4cc(OC)ccc4nc3Cl)cc2c1 | 83.8% | > 20 µM | –
42 | C=C[C@H]1CN2CC[C@H]1C[C@H]2[C@H](O)c1ccnc2ccc(OC)cc12 [QUININE] | – | – | 826 nM

Reference: ChEMBL document CHEMBL4732220, “Design, synthesis and biological evaluation of mono- and bisquinoline methanamine derivatives as potential antiplasmodial agents” (Bioorg Med Chem Lett, 2021)
